# Test results taken from PMC7686272 (Angewandte Chemie (International ed. in English), 2020).
# Where two headings read alike, the source gives them in different places.
# What was measured:
# [1] = system: L858R/T790M/L718Q EGFR Ba/F3 cells; assay: Ba/F3 cell proliferation assay, L858R/T790M/L718Q EGFR; format: cell-based, murine
# [2] = system: L858R/T790M/C797S EGFR Ba/F3 cells; assay: Ba/F3 cell proliferation assay, L858R/T790M/C797S EGFR; format: cell-based, murine
# CRBN = CRBN (Homo sapiens, UniProt Q96SW2); assay: Cellular CRBN engagement assay; format: cell-based; conditions: restoration of BRD4BD2-GFP signal, Figure 2B
# Sequence of CRBN (Q96SW2 whole entry, species assumed): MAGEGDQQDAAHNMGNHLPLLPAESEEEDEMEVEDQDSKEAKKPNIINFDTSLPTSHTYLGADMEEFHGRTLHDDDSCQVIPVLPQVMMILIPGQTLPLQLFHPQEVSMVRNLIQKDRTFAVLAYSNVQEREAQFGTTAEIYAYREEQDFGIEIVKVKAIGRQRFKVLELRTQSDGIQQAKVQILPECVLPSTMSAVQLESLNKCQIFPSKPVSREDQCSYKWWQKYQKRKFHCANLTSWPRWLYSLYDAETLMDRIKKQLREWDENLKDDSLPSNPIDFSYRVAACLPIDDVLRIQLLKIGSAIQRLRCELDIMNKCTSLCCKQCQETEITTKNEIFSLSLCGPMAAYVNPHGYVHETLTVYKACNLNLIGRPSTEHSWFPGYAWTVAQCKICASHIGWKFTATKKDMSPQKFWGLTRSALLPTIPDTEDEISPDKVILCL
# wildtype EGFR = wildtype EGFR (Homo sapiens, UniProt P00533); assay: Western blot of total EGFR protein in wildtype EGFR Ba/F3 cells; format: cell-based, murine; conditions: increasing concentrations, 6, 24 and 48 hours
# Outline: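 Wildtype EGFR Ba/F3 cells exposed to rising test-compound concentrations for 6, 24 and 48 h, then lysed and immunoblotted for total EGFR with tubulin as loading control. Band densitometry was normalised to tubulin and expressed as percent EGFR remaining relative to DMSO control. The same treatment was run in parallel on L858R/T790M Ba/F3 cells.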
# EGFR L858R/T790M = EGFR L858R/T790M (Homo sapiens, UniProt P00533, L858R/T790M); assay: HTRF kinase assay of purified EGFR L858R/T790M; format: biochemical; conditions: for IC50: read-out: IC50 against EGFR L858R/T790M, HTRF assay, purified enzyme
# L858R/T790M EGFR = L858R/T790M EGFR (Homo sapiens, UniProt P00533, L858R/T790M); assay: Western blot of total EGFR protein in L858R/T790M Ba/F3 cells; format: cell-based, murine; conditions: L858R/T790M Ba/F3, 24 hours, 0.1 μM DDC-01-163; 10 μM pomalidomide, 1 μM JBJ-07-149 or increasing MLN4924
Structure (SMILES),effect on EGFR protein levels in wildtype Ba/F3 cells (wildtype EGFR),IC50 (EGFR L858R/T790M) [µM],effect on EGFR degradation by DDC-01-163 (competition / rescue) (L858R/T790M EGFR),also measured
"C=CC(=O)Nc1cc(Nc2nccc(-c3cn(C)c4ccccc34)n2)c(OC)cc1N(C)CCN(C)C [osimertinib, reference compound]",,,,sensitivity of LT/L718Q EGFR Ba/F3 cells in cell proliferation assay [1]: resistant; sensitivity of LT/C797S EGFR Ba/F3 cells in cell proliferation assay [2]: resistant
O=C1CCC(N2C(=O)c3cccc(NCCOCCOCCOCCN4CCN(c5ccc(-c6ccc7c(c6)C(=O)N(C(C(=O)Nc6nccs6)c6cc(F)ccc6O)C7)cc5)CC4)c3C2=O)C(=O)N1 (stereo not drawn) [JBJ-07-038],did not affect protein levels,0.019,,
O=C(Nc1nccs1)C(c1ccccc1)N1Cc2ccc(-c3ccc(N4CCNCC4)nc3)cc2C1=O (stereo not drawn) [JBJ-07-149],,0.0011,prevented EGFR degradation,sensitivity of LT/L718Q EGFR Ba/F3 cells in cell proliferation assay ([1]; L858R/T790M/L718Q EGFR Ba/F3 cells): resistant; sensitivity of LT/C797S EGFR Ba/F3 cells in cell proliferation assay ([2]; L858R/T790M/C797S EGFR Ba/F3 cells): resistant

# Now from value to compound, other results behind:
effect on EGFR protein levels in wildtype Ba/F3 cells (wildtype EGFR),IC50 (EGFR L858R/T790M) [µM],effect on EGFR degradation by DDC-01-163 (competition / rescue) (L858R/T790M EGFR),Structure (SMILES),also measured
did not affect protein levels,0.39,,O=C1CCC(N2C(=O)c3cccc(NCCOCCOCCOCCN4CCN(c5ccc(-c6ccc7c(c6)C(=O)N(C(C(=O)Nc6nccs6)c6cc(F)ccc6F)C7)cc5)CC4)c3C2=O)C(=O)N1 (stereo not drawn) [JBJ-07-200],cellular CRBN engagement (CRBN): more potent CRBN engagement than JBJ-07-038; reduction of biochemical activity compared to DDC-01-163 (EGFR L858R/T790M; ratio of IC50 values): 9 fold; reduction of biochemical activity compared to JBJ-07-038 (EGFR L858R/T790M; ratio of IC50 values): 21 fold
,,prevented EGFR degradation,Nc1cccc2c1C(=O)N(C1CCC(=O)NC1=O)C2=O (stereo not drawn) [pomalidomide],
,,rescue EGFR degradation,NS(=O)(=O)OC[C@@H]1C[C@@H](n2ccc3c(N[C@H]4CCc5ccccc54)ncnc32)C[C@@H]1O [MLN4924],
